# TAG inh: triacylglycerol accumulation inhibition; actives 0.66% (n = 230,000); H9c2 cells, Nile Red lipid (TAG) fluorescence; cells loaded with 200 µM oleic acid; inhibition, % at 12.5 µM;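 active = pattern-corrected inhibition of lipid staining of at least 50% with the nuclear-stain viability signal not falling by more than 50%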;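 note: 0% = DMSO wells and 100% = triacsin C control wells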
# hiPSC survival: hiPSC single-cell survival enhancement; survival enhancement, % at 20 µM; ATPlite luminescence; 100% = ROCK inhibitor wells, 0% = DMSO; AID 602274; actives 0.044% (n = 360,000); in the data active = survival enhancement above about 18%;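 note: cells exposed to compounds for 16 hours before the ATP read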
# T cruzi repl: blocks replication of Trypanosoma cruzi | inhibition, % (concentration not given with the values) | T. cruzi beta-gal in NIH3T3, luminescence, 90 h | actives 1.4% (n = 300,000);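 active = mean inhibition across valid replicates above about 55%, limit read from the data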;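 note: signal also drops with host cell toxicity which is not excluded here; 0% = plate median of DMSO wells and 100% = zero luminescence signal; higher percent means less beta-gal luminescence so fewer parasites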
#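 Assay system: NIH/3T3 host cells with β-galactosidase reporter T. cruzi; input: 5,000 host fibroblasts per well; compound: single 50 nL compound addition per well in DMSO; timing: ≥90 h infection period, 3 h prior cell attachment; measured by: GalScreen β-gal luminescence, detergent lysis, 60 min; evaluation: percent inhibition of parasite-derived β-gal signal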
# Rev-erbA mod: Rev-erb alpha (human) modulation; AID 1259318; actives 0.79% (n = 370,000); activity, % at 10 µM; Rev-erbα–FITC-DNA binding, fluorescence polarization, 90 min; P20393;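 active = activity above about 14%, limit read from the data; passing the limit was not always enough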;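 note: 0% = DMSO wells with 35 nM protein and 100% = DMSO wells with 750 nM protein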
# Target sequence (P20393 whole entry, looked up): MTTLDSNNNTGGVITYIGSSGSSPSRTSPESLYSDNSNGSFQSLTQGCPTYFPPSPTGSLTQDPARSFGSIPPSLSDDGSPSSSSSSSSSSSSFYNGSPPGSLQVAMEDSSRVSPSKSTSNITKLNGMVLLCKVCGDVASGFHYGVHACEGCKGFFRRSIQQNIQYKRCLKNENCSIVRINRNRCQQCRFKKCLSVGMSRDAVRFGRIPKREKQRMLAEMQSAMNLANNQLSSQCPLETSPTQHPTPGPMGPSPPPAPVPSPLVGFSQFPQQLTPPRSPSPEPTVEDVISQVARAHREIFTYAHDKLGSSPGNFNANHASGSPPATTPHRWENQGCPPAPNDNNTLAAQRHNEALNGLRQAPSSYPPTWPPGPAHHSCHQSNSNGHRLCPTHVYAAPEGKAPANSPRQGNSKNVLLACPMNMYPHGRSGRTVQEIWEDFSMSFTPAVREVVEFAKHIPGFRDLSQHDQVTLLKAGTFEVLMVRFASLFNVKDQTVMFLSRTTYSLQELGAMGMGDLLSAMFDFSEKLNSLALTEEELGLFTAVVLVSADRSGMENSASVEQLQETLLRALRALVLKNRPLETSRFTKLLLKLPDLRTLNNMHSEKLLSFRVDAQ
# MIN6 prolif: inducers of beta-cell replication in MIN6 cells. actives 0.29% (n = 330,000). proliferation, % at 10 µM. MIN6 cells proliferation, ATPlite luminescence, 48 h; cells starved in 0.2% serum; 100% = growth in 10% serum;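 active = compounds whose signal lies at least 3.5 SD above the mean of all wells on their plate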;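 note: 0% = DMSO-treated cells in low-serum medium and 100% = 10% serum control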
# PG9 binder: PG9 antibody binding by small molecule. TR-FRET gp120-PG9 antibody binding. inhibition, % at 6.7 µM. actives 0.43% (n = 360,000). AID 624416; in the data active = inhibition above about 8.5%
# Rev-erbA confirm: Rev-erb alpha (human) modulation, hit confirmation; shares compounds with Rev-erbA mod; Rev-erb alpha FITC-DNA binding, fluorescence polarization, 90 min; activation, % at 25 µM; actives 61% (n = 3,000);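 active = activation at or above a set limit, or at least 3 SD above the negative control mean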;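 note: 0% = 35 nM protein with DMSO and 100% = 750 nM protein high control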
# RORg DNA counter: RORgamma DNA-binding activity, dose-response counter-screen. actives 8% (n = 910). purified RORgamma protein-FITC-DNA binding, fluorescence polarization. shares compounds with Rev-erbA mod. IC50, µM;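 active = Compounds whose fitted half-maximal concentration for disrupting protein-DNA binding is below 10 micromolar; the record names Rev-erb in its text, so the target is in doubt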
# An asterisk follows results filed as active; · = not tested or not shown. In the library only some 2.9% were active in any assay of this set; here they are far more common.
SMILES,TAG inh,hiPSC survival,T cruzi repl,Rev-erbA mod,MIN6 prolif,PG9 binder,Rev-erbA confirm,others
Cc1ccccc1Cn1cc(NC(=O)CSc2nc3c(c(C(F)(F)F)n2)CCc2ccccc2-3)cn1,·,2,13,19*,-5,2,9,
CCOC(=O)c1csc(NC(=O)C2CCCN(S(=O)(=O)c3ccccc3)C2)n1 (stereo unspecified),·,·,·,-2,·,·,·,
Cc1ccccc1Nc1nc(N)nc(CSc2nc3ccccc3c(=O)n2CCCO)n1,·,-2,6,6,-3,-1,·,
CC(NC(=O)c1ccc(-c2cc(C(F)(F)F)ccc2Cl)o1)c1ccccc1 (stereo unspecified),·,-3,1,30*,0,4,45*,RORg DNA counter=0.78*
COc1ccc(-c2cc(-c3cccs3)c(C#N)c(SCC(=O)NCc3ccccc3)n2)cc1,3,0,3,52*,0,1,26*,
CCOC(=O)c1csc(NC(=O)C2CCCN(S(=O)(=O)c3ccc([N+](=O)[O-])cc3)C2)n1 (stereo unspecified),·,·,·,-4,·,·,·,
Cc1cc2nc(/C(C#N)=C\c3ccc(-c4ccccc4C(=O)O)o3)[nH]c2cc1C,·,0,-5,42*,-4,-13,30*,
COc1ccc(/C(O)=C2/C(=O)C(=O)N(CCN(C)C)C2c2ccc(C)cc2)cc1Cl (stereo unspecified),-4,0,8,2,-4,7,·,
O=C(Nc1ccc(Cl)cn1)c1cc2c(s1)-c1ccccc1OC2,-12,0,11,30*,-2,0,7,
COC(=O)C(NC(C)=O)(Nc1nc2ccc(S(C)(=O)=O)cc2s1)C(F)(F)F (stereo unspecified),20,-1,-1,6,0,-3,·,
O=C1/C(=C\c2c(NCCOCCO)nc3ccccn3c2=O)SC(=S)N1Cc1ccco1,·,0,-58,33*,-1,-2,11,
COc1ccccc1Cc1c(-c2cccc(Cl)c2)nc2c(C)cc(Br)cn12,·,0,·,22*,·,2,11*,
CC(C)Nc1nc(SC(C)C(=O)Nc2ccccc2)nc(N(C)C)n1 (stereo unspecified),13,0,4,3,-3,-1,·,
Cc1c(C)n(O)c2ccc3nonc3c12,9,2,-5,0,0,-3,·,
CS(=O)(=O)Nc1ccc(-c2ccc(/C=C3\SC(N)=NC3=O)o2)cc1,6,4,-27,44*,4,-12,33*,RORg DNA counter=>40
CC(C)N1C(=O)S/C(=C/c2ccc3c(c2)n(C)c(=O)n3C)C1=O,36,-2,-13,-5,-3,-4,·,
CC(=O)c1sc(NC(=O)c2ccc(F)cc2)nc1-c1ccccc1,7,1,6,18,-4,4,·,
Cc1ccc(Cn2nc(C)c(NC(=O)CSc3nc4c(c(C(F)(F)F)n3)CCc3ccccc3-4)c2C)cc1,·,-1,21,45*,·,-1,29*,
O=S(=O)(c1ccc(N2CCCC2c2nc3ccccc3s2)nc1)N1CCOCC1 (stereo unspecified),18,2,17,-1,3,2,·,
CCC(=O)OCC(=O)Nc1cc([N+](=O)[O-])ccc1Cl,-17,1,-1,2,2,-3,·,
CC(=O)Nc1ccc(S(=O)(=O)N2CCN(Cc3nc4sc(C)c(C)c4c(=O)[nH]3)CC2)cc1,-16,0,5,31*,-3,3,16,
CCn1nc(NC(=O)CC(C)C)c2cc3cccc(C)c3nc21,·,0,0,24*,-3,1,-2,
O=c1c(S(=O)(=O)c2ccc(Cl)cc2)cn(Cc2ccccc2F)c2ccc(F)cc12,·,8,18,6,-2,1,·,
CCc1nnc(NS(=O)(=O)c2ccc(Nc3ccc([N+](=O)[O-])c4nonc34)cc2)s1,11,2,17,21*,-1,-3,33*,RORg DNA counter=>40
Cc1ccc2nc(/C(C#N)=C/c3ccc(-c4ccccc4C(=O)O)o3)[nH]c2c1,·,0,10,41*,-3,-18,31*,RORg DNA counter=>40
SMILES,TAG inh,hiPSC survival,T cruzi repl,Rev-erbA mod,MIN6 prolif,PG9 binder,Rev-erbA confirm,others
CN(C)c1cc(-c2ccc(Cl)c(Cl)c2)oc(=O)c1Cl,7,-1,2,36*,-3,0,-4,
c1ccc(COc2ccc(OCCCCN3CCCCC3)cc2)cc1,31,-1,38,-4,-3,-2,·,
Clc1ccc(CNCC2CCCO2)c(Cl)c1 (stereo unspecified),3,1,-1,2,-3,-1,·,
Cc1ccc(-c2csc3nc[nH]c(=S)c23)cc1C,·,0,12,24*,-4,-1,32*,RORg DNA counter=>40
O=C(NNC(=O)c1cccnc1SCc1cccc([N+](=O)[O-])c1)c1cccnc1,·,1,-17,-8,-3,1,·,
CCOC(=O)N1CCN(c2c(-c3ccccc3)c3cc(Cl)ccc3[nH]c2=O)CC1,·,-2,42,33*,-6,1,-1,
O=C(Cc1ccc(Br)cc1)OCC(=O)c1ccc2c(c1)OCCO2,0,-3,-23,-1,0,-2,·,
O=C(Nc1nnc(CCc2ccccc2)s1)c1ccc(F)cc1,·,3,-1,-6,-1,1,·,
CCOC(=O)C(=CNc1cc(C)nn1-c1ccc(C)cc1)C(=O)OCC,-2,3,31,5,-2,2,·,
CC(=O)Nc1ccc(NC(=O)CCC(=O)Oc2ccc(C)cc2)cc1,·,0,-3,-5,3,-1,·,
Cc1ccc(-n2nnnc2SCC(=O)c2c(N)n(C3CC3)c(=O)[nH]c2=O)cc1C,6,0,·,21*,-2,2,14*,
COc1ccc(C(=O)CN2C(=O)NC3(CCCc4ccccc43)C2=O)c(OC)c1 (stereo unspecified),36,0,3,23*,-3,2,10,
CN(Cc1nc2ccccc2c(=O)[nH]1)C(=O)c1cc(-c2ccc(Br)cc2)nc2ccccc12,20,0,·,36*,·,1,23*,
Cc1ccccc1C(=O)NN(C)c1nc2ccccc2nc1C(F)(F)F,17,6,-3,36*,-1,-1,31*,
CC(C)CCSc1nc(N)c(C#N)cc1C#N,·,5,67*,104*,3,-1,96*,RORg DNA counter=>40
COc1ccc(CC(=O)Nc2ccc(-c3cn4ccc(C)cc4n3)cc2)cc1,5,-1,-1,16*,-2,3,11,
COc1ccc(CCn2c(-c3cccc([N+](=O)[O-])c3)nc3nc4ccccc4nc32)cc1,-5,0,·,-2,·,2,·,

# Screening results: PubChem BioAssay, several laboratories
